ChEMBL document CHEMBL1240482, “Synthesis and antiproliferative evaluation of certain indeno[1,2-c]quinoline derivatives. Part 2” (J Med Chem, 2010)
Active and inactive are the calls of the source. No cut-off for these calls is given here.

Key:
HeLa [1] = assay: Cytotoxicity against human HeLa cells after 48 hrs by MTT assay; format: functional
Summary of the method: (§1)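 Cells grown in DMEM with 10% FBS at 37 °C and 5% CO2, seeded at 5 × 10^3 per well and allowed 24 h before drug. Serial dilutions from DMSO stocks applied for 48 h. MTT (2 mg/mL in PBS) added for 2 h, formazan dissolved in DMSO, absorbance read at 570 nm. GI50 interpolated by linear regression from at least three points in the 20-80% range; three independent experiments.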

SAS [2] = assay: Cytotoxicity against human SAS cells after 48 hrs by MTT assay; format: functional; summary of the method: as §1
A549 = assay: Cytotoxicity against human A549 cells after 48 hrs by MTT assay; format: functional; settings: A549, 48 h; summary of the method: as §1
PC-3 = assay: Cytotoxicity against human PC3 cells after 48 hrs by MTT assay; format: functional; settings: PC-3, 48 h; summary of the method: as §1
[3] = Cytotoxicity against human BT-483 cells after 48 hrs by MTT assay; format: functional; settings: BT-483, 48 h; summary of the method: as §1
[4] = Cytotoxicity against human Detroit 551 cells after 48 hrs by MTT assay; format: cell-based; summary of the method: as §1
HeLa [5] = assay: Selectivity index, ratio of IC50 for human Detroit 551 cells to IC50 for human HeLa cells; format: functional
SAS [6] = assay: Selectivity index, ratio of IC50 for human Detroit 551 cells to IC50 for human SAS cells; format: functional
Detroit 551 [7] = assay: Selectivity index, ratio of IC50 for human Detroit 551 cells to IC50 for human PC3 cells; format: functional
Detroit 551 [8] = assay: Selectivity index, ratio of IC50 for human Detroit 551 cells to IC50 for human BT-483 cells; format: functional
Nucleic Acid = assay: Binding affinity to pBR322; format: nucleic-acid assay; settings: Escherichia coli
[9] = Cell cycle arrest in human BT-483 cells assessed as accumulation at sub-G1 phase at 3 uM after 24 hrs by flow cytometry; format: functional, cell-based
Summary of the method: (§2)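 BT483 cells exposed to 0, 1, 3 or 10 μM for 24 h, then stained with propidium iodide and analysed for DNA content by flow cytometry. The subdiploid (sub-G1) peak, expressed as a percentage of the whole population, is scored as apoptotic.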

[10] = Cell cycle arrest in human BT-483 cells assessed as accumulation at sub-G1 phase at 10 uM after 24 hrs by flow cytometry; format: functional, cell-based; summary of the method: as §2
[11] = AUC (0 to infinity) in CD1 mouse at 2 mg/ kg, iv; format: ADME, organism-based; design: time infinity, dose 2 mg/ kg, route intravenous; settings: plasma
Summary of the method: (§3)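 Fasted male CD-1 (Crl.) mice, 22-24 g; single tail-vein bolus of 2.0 mg/kg in PEG400/ethanol/water (30/5/65), 10 mL/kg. Cardiac-puncture blood into K-EDTA at 0-27 h, three mice per time point; plasma analysed by LC-MS/MS after acetonitrile precipitation. Parameters calculated from mean plasma concentrations.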

[12] = Volume of distribution at steady state in CD1 mouse at 2 mg/ kg, iv; format: ADME, organism-based; design: dose 2 mg/ kg, route intravenous; settings: in vivo, read-out: Vdss; summary of the method: as §3
[13] = Apparent volume of distribution in CD1 mouse at 2 mg/ kg, iv; format: ADME, organism-based; design: dose 2 mg/ kg, route intravenous; settings: in vivo, read-out: Vz; summary of the method: as §3
[14] = Cmax in CD1 mouse at 20 mg/ kg, po; format: ADME, organism-based; design: dose 20 mg/ kg, route oral; settings: in vivo
Summary of the method: (§4)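 Male CD-1 (Crl.) mice, 22-24 g, fasted 4 h before dosing; single oral gavage of 20 mg/kg as a suspension in 0.5% methylcellulose/water, 10 mL/kg. Cardiac-puncture plasma (K-EDTA) taken predose to 27 h, three mice per time point; LC-MS/MS quantification.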

[15] = AUC (0 to infinity) in CD1 mouse at 20 mg/ kg, po; format: ADME, organism-based; design: time infinity, dose 20 mg/ kg, route oral; settings: plasma; summary of the method: as §4
[16] = Mean retention time in CD1 mouse at 20 mg/ kg, po; format: ADME, organism-based; design: dose 20 mg/ kg, route oral; settings: in vivo; summary of the method: as §4
[17] = Oral bioavailability in CD1 mouse at 20 mg/ kg, po; format: ADME, organism-based; settings: in vivo; summary of the method: as §4
BT-483 = assay: Antitumor activity against human BT-483 cells xenografted in BALB/c athymic mouse assessed as reduction in tumor size at 10 to 20 mg/kg, iv; format: functional, organism-based
Summary of the method: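 Balb/C athymic nude mice, 6-8 weeks, about 20 g, given subcutaneous BT483 breast cancer cells. Once tumours averaged about 500 mm3, dosed iv at 10 or 20 mg/kg once daily for 14 days, in a cosolvent formulation diluted in 5% dextrose; vehicle controls; three animals per group. Caliper volume taken as width × length × height.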

Mus musculus [18] = assay: Toxicity to BALB/c mouse assessed as survival rate at 10 mg/kg, iv; format: organism-based; design: dose 10 mg/kg, route intravenous; settings: in vivo
Summary of the method: (§5)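 Balb/C athymic nude mice (6-8 weeks, ~20 g) bearing subcutaneous BT483 breast xenografts (0.5 × 10^6 cells). Treatment began at ~500 mm3 tumour volume: cosolvent formulation diluted in 5% dextrose, iv at 10 or 20 mg/kg once daily for 14 days; controls received vehicle. 3 animals per group. Survival was assessed by Kaplan-Meier analysis at study end, p < 0.05.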

Mus musculus [19] = assay: Toxicity to BALB/c mouse assessed as survival rate at 20 mg/kg, iv; format: organism-based; design: dose 20 mg/kg, route intravenous; settings: in vivo; summary of the method: as §5
Mus musculus [20] = assay: Toxicity to BALB/c mouse assessed as change in body weight at 20 mg/kg, iv; format: organism-based; design: dose 20 mg/kg, route intravenous; settings: in vivo
Summary of the method: (§6)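 BALB/c mice, 3 per group, randomized by body weight (stratified). Dosed iv via tail vein at 10, 20 or 40 mg/kg in PEG 400/ethanol/water (20/20/60), once every 3 days for 2 weeks; solvent controls. Weighed throughout. After a 24 h fast, heart blood was drawn under ether; GOT, GPT, BUN and creatinine were measured on an analyzer. Liver and kidney taken for H&E.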

Mus musculus [21] = assay: Toxicity to BALB/c mouse assessed as change in glutamic pyruvate transaminase at 20 mg/kg, iv; format: organism-based; design: dose 20 mg/kg, route intravenous; settings: in vivo; summary of the method: as §6

SMILES: COc1ccc2c(c1)/C(=N\OCCN1CCCC1)c1c-2c(O)nc2ccccc12
- GI50 (HeLa [1]; read-out: GI50): 0.23 µM
- GI50 (HeLa [1]; read-out: pGI50 (converted)): 0.229 µM
- GI50 (SAS [2]): 0.84 µM
- GI50 (A549): 0.89 µM
- GI50 (PC-3): 1.83 µM
- GI50 [3]: 0.79 µM
- GI50 at 48 h [4]: 12.4 µM
- RatioGI50 (HeLa [5]): 54.09
- RatioGI50 (SAS [6]): 14.81
- RatioGI50 (Detroit 551 [7]): 6.8
- RatioGI50 (Detroit 551 [8]): 15.75
- Activity (Nucleic Acid): Active
- Activity [9]: 58%
- Activity [10]: 88%
- AUC(0-inf) [11]: 172 ng·h/mL
- Vd [12]: 12.3 L/kg
- Vd [13]: 25.5 L/kg
- Cmax [14]: 63 ng/mL
- AUC(0-inf) [15]: 187 ng·h/mL
- MRT [16]: 3.4 h
- bioavailability [17]: 10.9%
- Activity (BT-483): Active
- Activity (Mus musculus [18]): Non-toxic
- Activity (Mus musculus [19]): Non-toxic
- Activity (Mus musculus [20]): Non-toxic
- Activity (Mus musculus [21]): Non-toxic
